As usually defined, the inhibition is the change of the read-out against control, counted positive when it falls.

The target of assay [1] is T1, Retinoic acid receptor alpha (Homo sapiens) (UniProt P10276).
T1 sequence (whole entry): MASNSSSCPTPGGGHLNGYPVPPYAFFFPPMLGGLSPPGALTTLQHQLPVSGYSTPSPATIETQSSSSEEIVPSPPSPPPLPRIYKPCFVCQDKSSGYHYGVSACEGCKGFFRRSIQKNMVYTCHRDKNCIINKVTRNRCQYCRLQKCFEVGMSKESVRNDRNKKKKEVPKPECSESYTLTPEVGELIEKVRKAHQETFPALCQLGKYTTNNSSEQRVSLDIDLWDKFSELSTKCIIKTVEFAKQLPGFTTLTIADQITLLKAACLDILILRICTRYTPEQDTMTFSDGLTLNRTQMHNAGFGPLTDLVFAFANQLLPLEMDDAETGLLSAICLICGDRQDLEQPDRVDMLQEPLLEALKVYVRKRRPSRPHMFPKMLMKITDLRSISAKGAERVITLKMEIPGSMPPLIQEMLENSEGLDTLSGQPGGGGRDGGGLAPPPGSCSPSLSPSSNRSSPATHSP
Put plainly: Antagonist activity at Gal4-fused RARalpha (unknown origin) transfected in HEK293 cells assessed as ATRA-induced transcriptional activity at 4 uM by luciferase/beta-galactosidase reporter gene assay relative to ATRA-treated control. Format: cell-based. More on the design: scale not given: the % may be the effect or the level left. The procedure, abridged:
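Same Gal4-RARα HEK-293 UAS-luciferase system, stimulated with 0.1 µM atRA alone or with 4 µM compound (40-fold molar excess); 1 µM UVI2024 served as control antagonist. Background-subtracted luciferase was normalized to β-galactosidase and given as percent of atRA-stimulated cells. Data: 2–3 experiments, triplicate.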
On the technique in general: In a reporter assay the amount or activity of a reporter protein is the signal.

The subject of assay [2] is Jurkat. Put plainly: Induction of apoptosis in human Jurkat cells assessed as activation of DEVDase at 5 uM after 4 hrs by fluorometric assay relative to control. Format: functional. In a few lines: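 Jurkat cells (20,000/well, 0.5% FBS RPMI) were treated 4 h with 5 µM compound and lysed 15 min in PIPES pH 7 buffer with NP-40, cytochalasin B and protease inhibitors. An equal volume of 2× caspase buffer containing 100 µM Ac-DEVD-AFC was added. AFC fluorescence (ex 390/em 510 nm) was read every 2 min for 1 h at 37 °C; the linear slope was taken as activity, expressed as fold over DMSO control. Data: 2 experiments, triplicate.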

Assay [3] can be described thus: Cytotoxicity against human Jurkat T cells assessed as cell viability at 4 uM after 24 hrs by CellTiter-Glo assay relative to control. Format: functional. Conditions: read-out: Activity. In a few lines:
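Jurkat cells in 0.5% FBS RPMI were exposed to 4 µM compound or 0.1% DMSO for 24 h. Viability was read as ATP by CellTiter-Glo luminescence and expressed as percent of solvent control; below 60% counted as cell killing. Data: three experiments, triplicate.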
(Cellular ATP, detected with luciferase, serves as a proxy for viable cell number.)

For assay [4], the target named is T2, Inhibitor of nuclear factor kappa-B kinase subunit alpha (Homo sapiens) (UniProt O15111).
T2 sequence (whole entry): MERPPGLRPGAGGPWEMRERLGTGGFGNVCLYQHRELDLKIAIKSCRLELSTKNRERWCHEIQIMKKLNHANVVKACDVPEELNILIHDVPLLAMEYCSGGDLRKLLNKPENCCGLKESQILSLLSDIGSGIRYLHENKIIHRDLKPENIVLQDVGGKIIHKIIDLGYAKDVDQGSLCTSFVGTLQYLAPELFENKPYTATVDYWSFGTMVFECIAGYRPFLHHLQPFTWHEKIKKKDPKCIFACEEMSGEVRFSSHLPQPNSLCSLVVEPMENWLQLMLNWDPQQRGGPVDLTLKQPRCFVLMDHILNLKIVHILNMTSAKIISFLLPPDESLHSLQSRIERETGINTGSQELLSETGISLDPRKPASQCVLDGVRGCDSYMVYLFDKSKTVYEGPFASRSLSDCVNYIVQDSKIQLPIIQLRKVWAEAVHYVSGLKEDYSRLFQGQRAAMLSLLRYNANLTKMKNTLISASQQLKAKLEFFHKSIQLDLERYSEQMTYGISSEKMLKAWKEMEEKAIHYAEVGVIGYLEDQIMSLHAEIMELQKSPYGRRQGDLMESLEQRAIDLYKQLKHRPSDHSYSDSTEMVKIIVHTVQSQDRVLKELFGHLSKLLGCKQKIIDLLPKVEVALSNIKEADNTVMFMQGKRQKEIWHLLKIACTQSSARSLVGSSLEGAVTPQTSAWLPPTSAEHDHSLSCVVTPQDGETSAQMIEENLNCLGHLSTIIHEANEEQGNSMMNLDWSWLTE
In words: Inhibition of recombinant IKKalpha (unknown origin) using ulight-IkappaomegaBalpha as substrate at 20 uM after 2 hrs by LANCE ultra TR-FRET assay relative to control. In a few lines: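 Recombinant IKKα (4 nM), IKKβ (1 nM) or IKKε (2 nM) in 50 mM Hepes pH 7.4, 10 mM MgCl2, 1 mM EGTA, 2 mM DTT, 0.01% Tween-20. Substrate was 50 nM ULight-IκBα (IKKα/β) or ULight-rpS6 (IKKε); ATP was 1.25 µM (α/β) or 5 µM (ε). Compound was tested at 20 µM. Incubation was 1 h (IKKβ) or 2 h (IKKα/ε) at room temperature, stopped with 20 mM EDTA plus 2 nM Eu-anti-phospho antibody, then TR-FRET 665/615 nm. Results are percent inhibition versus solvent; 3–4 experiments, triplicate.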
A general note: In TR-FRET formats the signal depends on donor and acceptor labels being close together.

The target of assay [5] is T3, Inhibitor of nuclear factor kappa-B kinase subunit epsilon (Homo sapiens) (UniProt Q14164).
T3 sequence (whole entry): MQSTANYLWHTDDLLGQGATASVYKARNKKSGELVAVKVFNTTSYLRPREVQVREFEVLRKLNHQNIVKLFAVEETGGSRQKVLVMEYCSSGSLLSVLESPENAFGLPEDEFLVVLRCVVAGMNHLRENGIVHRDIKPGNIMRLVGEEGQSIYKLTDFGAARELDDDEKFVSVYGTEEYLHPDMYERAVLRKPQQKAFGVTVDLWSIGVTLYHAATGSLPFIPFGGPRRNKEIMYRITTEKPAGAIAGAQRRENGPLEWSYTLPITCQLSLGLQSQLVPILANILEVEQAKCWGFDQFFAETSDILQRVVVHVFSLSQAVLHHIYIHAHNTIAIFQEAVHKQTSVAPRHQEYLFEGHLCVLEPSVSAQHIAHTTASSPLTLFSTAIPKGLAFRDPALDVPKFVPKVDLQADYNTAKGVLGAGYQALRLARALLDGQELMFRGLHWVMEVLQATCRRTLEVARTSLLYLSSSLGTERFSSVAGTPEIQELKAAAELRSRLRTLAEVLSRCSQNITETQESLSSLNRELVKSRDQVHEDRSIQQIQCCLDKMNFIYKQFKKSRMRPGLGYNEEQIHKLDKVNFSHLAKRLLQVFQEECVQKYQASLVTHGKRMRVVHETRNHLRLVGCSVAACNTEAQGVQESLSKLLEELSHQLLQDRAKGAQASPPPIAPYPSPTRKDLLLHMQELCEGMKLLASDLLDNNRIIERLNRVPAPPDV
Put plainly: Inhibition of recombinant IKKepsilon (unknown origin) using ulight-rpS6 as substrate at 20 uM after 2 hrs by LANCE ultra TR-FRET assay relative to control.

With `Cc1cc(O)c(C23CC4CC(CC(C4)C2)C3)cc1-c1ccc2cc(C(=O)O)ccc2c1Cl`, the Activity in assay [1] is 90%. For the same compound, the “fold change (FC)” value in assay [2] was determined as 55.8. For the same compound, the viability at 4 µM in assay [3] is 7.7%. Further, the values for the inhibition in assay [4] and in assay [5] were 87.3% and 41.5%, respectively.
The corresponding values for `O=C(O)/C=C/c1cnc(-c2ccc(O)c(C34CC5CC(CC(C5)C3)C4)c2)s1` are 92.4%, 0.6, 92.9%, 32.8% and 0%.
For `COCCOCOc1cc(C)c(-c2ncc(/C=C/C(=O)O)nc2OC)cc1C12CC3CC(CC(C3)C1)C2` the same measures were 99.5%, 0.3, 96.5%, 45.7% and 5.9%.

Values taken from ChEMBL document CHEMBL3112476, “Inhibition of IκB kinase-β and IκB kinase-α by heterocyclic adamantyl arotinoids” (Bioorg Med Chem, 2014).
